Calls of active or inactive are those of the source.
Tests used:
Cannabinoid receptor 1 [1] = target: T1, Cannabinoid receptor 1 (Rattus norvegicus, UniProt P20272); assay: Displacement of [3H]CP-55,940 from CB1 receptor in rat brain membranes in absence of FAAH inhibitor PMSF by radioligand binding assay; format: cell membranes, Membrane
Cannabinoid receptor 2 [2] = target: Cannabinoid receptor 2 (Mus musculus, UniProt P47936); assay: Displacement of [3H]CP-55,940 from mouse CB2 receptor expressed in HEK293 cell membranes in absence of FAAH inhibitor PMSF by radioligand binding assay
Summary of the method: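 Membranes from HEK293 cells expressing human or mouse CB2 (preparations lacking FAAH activity), competing against [3H]CP-55,940. IC50 by nonlinear regression, converted to Ki. Three independent experiments run in triplicate; Ki is the mean of the three.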

[3] = target: T2, FAAH (fatty-acid amide hydrolase 1) (Homo sapiens, UniProt O00519); assay: Stability assessed as human FAAH-mediated compound hydrolysis by LC-MS/MS analysis; format: ADME; settings: human FAAH (fatty-acid amide hydrolase 1), read-out: Stability
T2 sequence (O00519 whole entry): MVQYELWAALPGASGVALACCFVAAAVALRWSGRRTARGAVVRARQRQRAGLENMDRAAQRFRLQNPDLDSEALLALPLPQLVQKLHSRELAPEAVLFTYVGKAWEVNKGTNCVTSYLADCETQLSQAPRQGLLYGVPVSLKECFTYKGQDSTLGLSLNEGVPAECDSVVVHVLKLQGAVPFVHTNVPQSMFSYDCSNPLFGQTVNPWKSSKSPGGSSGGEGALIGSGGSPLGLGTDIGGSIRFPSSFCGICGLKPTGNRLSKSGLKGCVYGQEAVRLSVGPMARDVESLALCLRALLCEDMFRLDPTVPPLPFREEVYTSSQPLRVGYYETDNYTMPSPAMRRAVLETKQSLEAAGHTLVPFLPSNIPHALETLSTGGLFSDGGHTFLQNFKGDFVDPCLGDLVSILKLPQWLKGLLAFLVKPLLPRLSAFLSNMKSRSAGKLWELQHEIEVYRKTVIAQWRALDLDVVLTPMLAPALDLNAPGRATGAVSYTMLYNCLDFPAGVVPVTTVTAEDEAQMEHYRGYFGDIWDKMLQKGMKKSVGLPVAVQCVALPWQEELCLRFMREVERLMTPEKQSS
Summary of the method: (§1)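 Expressed, partially purified rat or human FAAH incubated with compound, or AEA as reference substrate, for 30 min. Aliquots at time points quenched in acetonitrile to precipitate protein. Remaining compound measured by LC-MS/MS on a cyano column with 10 mM ammonium acetate pH 7.3/methanol at 0.5 mL/min.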

Cannabinoid receptor 2 [4] = target: Cannabinoid receptor 2 (Homo sapiens, UniProt P34972); assay: Displacement of [3H]CP-55,940 from human CB2 receptor expressed in HEK293 cell membranes in absence of FAAH inhibitor PMSF by radioligand binding assay
Cannabinoid receptor 1 [5] = target: T1, Cannabinoid receptor 1; assay: Displacement of [3H]CP-55,940 from CB1 receptor in rat brain membranes in presence of FAAH inhibitor PMSF by radioligand binding assay; format: cell membranes, Membrane
[6] = target: Cannabinoid receptor 1 (Rattus norvegicus) (UniProt P20272); assay: Agonist activity at rat CB1 receptor expressed in HEK293 cells assessed as inhibition of forskolin-induced cAMP accumulation incubated for 30 mins relative to 500 nM CP-55,940; format: functional, cell-based
Cannabinoid receptor 1 [7] = target: T1, Cannabinoid receptor 1; assay: Agonist activity at rat CB1 receptor expressed in HEK293 cells assessed as inhibition of forskolin-induced cAMP accumulation incubated for 30 mins; format: functional, cell-based
Summary of the method: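 HEK293 cells stably expressing rCB1, harvested with nonenzymatic dissociation reagent, washed in HBSS, 1000–1500 cells/well. Test compound at various concentrations with forskolin (2 μM final) in stimulation buffer, 30 min at room temperature. cAMP read by TR-FRET (Eu-cAMP tracer plus ULight anti-cAMP, 60 min room temperature). Forskolin-stimulated cAMP set to 100%. EC50 from nonlinear regression; two independent experiments in triplicate.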

[8] = target: T2, FAAH (fatty-acid amide hydrolase 1); assay: Stability assessed as half life for human FAAH-mediated compound hydrolysis by LC-MS/MS analysis; format: ADME; settings: human FAAH (fatty-acid amide hydrolase 1); summary of the method: as §1
[9] = target: T3, Prostaglandin G/H synthase 2 (Mus musculus, UniProt Q05769); assay: Stability assessed as mouse COX2-mediated compound oxidation by measuring oxygen consumption by polarographic assay; format: ADME
T3 sequence (Q05769 whole entry): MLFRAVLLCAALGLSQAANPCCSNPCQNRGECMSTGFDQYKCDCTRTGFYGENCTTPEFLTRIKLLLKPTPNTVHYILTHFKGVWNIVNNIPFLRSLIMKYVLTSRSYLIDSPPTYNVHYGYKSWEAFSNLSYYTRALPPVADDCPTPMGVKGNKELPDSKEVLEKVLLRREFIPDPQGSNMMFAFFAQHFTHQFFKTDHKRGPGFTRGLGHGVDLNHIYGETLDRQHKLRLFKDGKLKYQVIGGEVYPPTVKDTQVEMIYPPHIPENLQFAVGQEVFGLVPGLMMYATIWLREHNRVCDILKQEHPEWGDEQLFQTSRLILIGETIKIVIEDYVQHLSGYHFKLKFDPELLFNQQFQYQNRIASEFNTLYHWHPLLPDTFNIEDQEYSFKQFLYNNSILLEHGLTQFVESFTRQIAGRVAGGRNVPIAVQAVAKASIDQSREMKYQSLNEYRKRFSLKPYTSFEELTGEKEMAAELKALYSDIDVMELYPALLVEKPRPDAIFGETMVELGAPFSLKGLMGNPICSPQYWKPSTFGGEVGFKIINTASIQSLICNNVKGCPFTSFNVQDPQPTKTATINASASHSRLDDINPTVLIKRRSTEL

[10] = target: T4, FAAH (fatty-acid amide hydrolase 1) (Rattus norvegicus, UniProt P97612); assay: Stability assessed as rat FAAH-mediated compound hydrolysis by LC-MS/MS analysis; format: ADME; settings: rat FAAH (fatty-acid amide hydrolase 1), read-out: Stability; summary of the method: as §1
T4 sequence (P97612 whole entry): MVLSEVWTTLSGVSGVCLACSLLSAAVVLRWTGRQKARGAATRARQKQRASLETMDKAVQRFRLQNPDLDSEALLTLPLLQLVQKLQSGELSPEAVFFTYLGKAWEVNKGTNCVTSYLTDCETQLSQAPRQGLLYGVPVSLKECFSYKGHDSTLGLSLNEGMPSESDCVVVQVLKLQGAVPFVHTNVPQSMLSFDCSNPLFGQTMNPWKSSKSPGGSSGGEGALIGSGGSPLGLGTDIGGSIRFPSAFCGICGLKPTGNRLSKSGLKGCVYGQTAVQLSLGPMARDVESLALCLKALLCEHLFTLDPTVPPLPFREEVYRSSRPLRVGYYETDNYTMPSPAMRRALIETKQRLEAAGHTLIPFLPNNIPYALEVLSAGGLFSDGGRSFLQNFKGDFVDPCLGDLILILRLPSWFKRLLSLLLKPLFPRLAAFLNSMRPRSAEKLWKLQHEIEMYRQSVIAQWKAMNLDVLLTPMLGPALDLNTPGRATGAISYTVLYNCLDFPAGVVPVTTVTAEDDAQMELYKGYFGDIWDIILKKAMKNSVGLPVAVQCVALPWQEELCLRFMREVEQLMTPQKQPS

Mus musculus [11] = assay: Antiallodynic activity in CD1 mouse model of CFA-induced inflammatory pain assessed as increase in CFA-reduced mechanical paw withdrawal threshold at 20 mg/kg, ip measured at 120 mins post injection; format: functional, organism-based
Summary of the method: (§2)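 Adult male mice (39 ± 10 g), wild-type CD1 or CB1 KO on CD1 background, single housed. CFA:saline 1:1 (20 μL) injected intraplantar into right hind paw; 48 h allowed before dosing. Drug given ip in 5 mL/kg, vehicle group included. Electronic von Frey (90 g probe) after ≥30 min habituation, read in duplicate per paw, at baseline, 48 h post-CFA and 10, 30, 60, 120 min post-dose. Two-way mixed ANOVA with Bonferroni post hoc tests.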

Mus musculus [12] = assay: Antiallodynic activity in CD1 mouse model of CFA-induced inflammatory pain assessed as increase in CFA-reduced mechanical paw withdrawal threshold at 20 mg/kg, ip measured up to 30 mins post injection; format: functional, organism-based; summary of the method: as §2
Mus musculus [13] = assay: Antiallodynic activity in CD1 mouse model of CFA-induced inflammatory pain assessed as increase in CFA-reduced mechanical paw withdrawal threshold at 20 mg/kg, ip measured at 60 mins post injection; format: functional, organism-based; summary of the method: as §2
Mus musculus [14] = assay: Antiallodynic activity in CD1 mouse model of CFA-induced inflammatory pain assessed as increase in CFA-reduced mechanical paw withdrawal threshold at 20 mg/kg, ip measured at 10 mins post injection; format: functional, organism-based; summary of the method: as §2
[15] = target: T4, FAAH (fatty-acid amide hydrolase 1); assay: Stability assessed as half life for rat FAAH-mediated compound hydrolysis by LC-MS/MS analysis; format: ADME; settings: rat FAAH (fatty-acid amide hydrolase 1); summary of the method: as §1
Mus musculus [16] = assay: Antiallodynic activity in CD1 mouse model of CFA-induced inflammatory pain assessed as increase in CFA-reduced mechanical paw withdrawal threshold at 20 mg/kg, ip measured at 30 mins post injection; format: functional, organism-based; summary of the method: as §2

Chain of Cannabinoid receptor 2 (Homo sapiens, UniProt P34972) (P34972 whole entry): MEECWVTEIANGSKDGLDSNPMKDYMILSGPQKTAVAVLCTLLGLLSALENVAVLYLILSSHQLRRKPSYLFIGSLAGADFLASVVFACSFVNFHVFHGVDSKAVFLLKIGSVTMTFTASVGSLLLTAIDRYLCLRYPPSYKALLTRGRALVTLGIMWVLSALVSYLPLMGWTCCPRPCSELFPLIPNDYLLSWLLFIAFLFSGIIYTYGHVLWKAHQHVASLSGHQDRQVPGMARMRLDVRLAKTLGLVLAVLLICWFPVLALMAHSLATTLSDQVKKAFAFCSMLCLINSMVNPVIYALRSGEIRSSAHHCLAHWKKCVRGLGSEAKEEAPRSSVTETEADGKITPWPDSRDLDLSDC
T1 sequence (P20272 whole entry): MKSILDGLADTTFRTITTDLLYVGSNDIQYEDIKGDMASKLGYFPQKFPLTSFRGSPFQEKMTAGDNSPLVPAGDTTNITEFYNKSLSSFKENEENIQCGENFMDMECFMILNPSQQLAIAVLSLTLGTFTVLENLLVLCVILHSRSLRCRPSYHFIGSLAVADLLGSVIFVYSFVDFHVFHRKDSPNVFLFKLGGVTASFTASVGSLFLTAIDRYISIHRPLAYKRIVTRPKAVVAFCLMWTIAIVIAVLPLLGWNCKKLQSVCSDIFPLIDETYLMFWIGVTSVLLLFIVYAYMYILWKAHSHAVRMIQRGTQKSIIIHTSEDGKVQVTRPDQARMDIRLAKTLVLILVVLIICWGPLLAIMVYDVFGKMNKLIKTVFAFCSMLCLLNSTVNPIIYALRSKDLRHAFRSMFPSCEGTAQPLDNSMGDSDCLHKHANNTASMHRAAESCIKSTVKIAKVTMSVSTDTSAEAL
Chain of Cannabinoid receptor 1 (Rattus norvegicus) (P20272 whole entry): as above
Chain of Cannabinoid receptor 2 (Mus musculus, UniProt P47936) (P47936 whole entry): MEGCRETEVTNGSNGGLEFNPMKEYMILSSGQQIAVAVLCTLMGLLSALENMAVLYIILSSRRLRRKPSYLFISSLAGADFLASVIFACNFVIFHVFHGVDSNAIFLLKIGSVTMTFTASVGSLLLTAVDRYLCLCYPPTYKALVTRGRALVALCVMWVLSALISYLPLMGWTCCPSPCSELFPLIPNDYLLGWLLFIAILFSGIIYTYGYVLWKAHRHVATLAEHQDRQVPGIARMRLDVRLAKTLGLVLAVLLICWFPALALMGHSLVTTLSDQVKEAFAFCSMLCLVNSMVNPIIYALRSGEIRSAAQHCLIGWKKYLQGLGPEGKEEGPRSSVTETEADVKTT

Compound	Ki (Cannabinoid receptor 1 [1]) [nM]	Ki (Cannabinoid receptor 2 [2]) [nM]	Ki (Cannabinoid receptor 2 [4]) [nM]	Ki (Cannabinoid receptor 1 [5]) [nM]	Emax [6]	EC50 (Cannabinoid receptor 1 [7]; read-out: EC50) [nM]	Stability [9]	also measured
CCCCC/C=C\[C@H](C)/C=C\C/C=C\C/C=C\CCCC(=O)NC1CCCC1	123	387	139	79	–	–	–	half-life [3]: 30 min
C[C@H](/C=C\C/C=C\C/C=C\CCCC(=O)NC1CC1)/C=C\CCCCCN=C=S	20.3	47.7	22.1	15.6	–	–	–	–
CCCCC/C=C\[C@H](C)/C=C\C/C=C\C/C=C\CCCC(=O)NCCO	> 1000	137	50.5	4.8	88%	13.2	Stable	half-life [8]: 13.5 min
CCCCC/C=C\C/C=C\[C@H](C)/C=C\C/C=C\CCCC(=O)NCCO	> 1000	> 1000	> 1000	> 1000	–	–	–	–
CCCCC/C=C\C/C=C\C/C=C\[C@H](C)/C=C\CCCC(=O)N[C@H](C)CO	4.6	19.8	12.8	2.2	100%	28.4	Stable	half-life [10]: 30 min; half-life [3]: 30 min
C[C@H](/C=C\C/C=C\C/C=C\CCCC(=O)NC1CC1)/C=C\CCCCCN=[N+]=[N-]	10.5	13.3	8.5	6.3	85%	1.9	–	–
CCCCC/C=C\[C@@H](C)/C=C\C/C=C\C/C=C\CCCC(=O)N[C@H](C)CO	> 1000	> 1000	–	> 1000	–	–	–	–
CCCCC/C=C\C/C=C\C/C=C\C/C=C\CCCC(=O)N[C@H](C)CO [METHANANDAMIDE]	–	> 1000	–	–	–	–	–	Activity (Mus musculus [11]): inactive; Activity (Mus musculus [12]): Active; Activity (Mus musculus [13]): Active; Activity (Mus musculus [14]): Active
CCCCC/C=C\[C@H](C)/C=C\C/C=C\C/C=C\CCCC(=O)NC1CCC1	17.6	90	6.8	23.1	92%	36.1	Stable	half-life [3]: 30 min
CCCCC/C=C\[C@@H](C)/C=C\C/C=C\C/C=C\CCCC(=O)NCCO	> 1000	> 1000	> 1000	> 1000	inactive	–	–	EC50 (Cannabinoid receptor 1 [7]; hek293): Not Active
CCCCC/C=C\[C@H](C)/C=C\C/C=C\C/C=C\CCCC(=O)NCCCl	45.3	401	10.4	3.9	–	–	–	–
CCCCC/C=C\C/C=C\C/C=C\[C@@H](C)/C=C\CCCC(=O)N[C@H](C)CO	29.3	> 1000	120	21.4	98%	58.3	Stable	–
CCCCC/C=C\C/C=C\C/C=C\C/C=C\CCCC(=O)NCCO [ANANDAMIDE]	–	> 1000	–	–	61%	–	–	half-life [15]: 12.1 min; Activity (Mus musculus [16]): inactive; half-life [8]: 13.2 min; Activity (Mus musculus [14]): Active
CCCCC/C=C\[C@H](C)/C=C\C/C=C\C/C=C\CCCC(=O)NC1CC1	14.7	57.5	4.3	1.5	88%	0.3	Stable	half-life [8]: 25.2 min
CCCCC/C=C\C/C=C\C/C=C\[C@H](C)/C=C\CCCC(=O)NCCO	326	7.5	24.7	1.7	100%	4.8	Stable	–
CCCCC/C=C\C/C=C\C/C=C\[C@@H](C)/C=C\CCCC(=O)NCCO	> 1000	> 1000	188	520	inactive	–	Stable	EC50 (Cannabinoid receptor 1 [7]; hek293): Not Active
C#CCNC(=O)CCC/C=C\C/C=C\C/C=C\[C@@H](C)/C=C\CCCCC	8.6	74	11.2	4.3	89%	10.4	–	half-life [3]: 30 min
C[C@H](/C=C\C/C=C\C/C=C\CCCC(=O)N[C@H](C)CO)/C=C\CCCOc1ccccc1	65	> 1000	286	83	–	–	–	–
CCCCC/C=C\C/C=C\[C@@H](C)/C=C\C/C=C\CCCC(=O)NCCO	> 1000	> 1000	> 1000	> 1000	–	–	–	–
